PubChem BioAssay AID688 (PCMD, 2007)
The whole screen tested about 27,000 compounds, of which about 250 (0.93%) were called active.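 How the source made its calls: active means mutant luminescence inhibited past about 50% while wild type luminescence and mutant growth stay under set limits (limit read from the data); inconclusive means mutant versus wild type luminescence inhibition gap past a set limit; inactive means the rest.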 Shown is part of a subset that was picked to be rich in actives.

Assay: mutant yeast GCN4 reporter luminescence inhibitors – S. cerevisiae, eIF2B-epsilon R284H, Beta-Glo luminescence, primary screen (AID 688)
Conditions: GCN4-lacZ luminescence; growth inhibition: measured here: mutant yeast growth, toxicity, concentration not given here; inhibition: stronger effect = higher value, screened at 25 µM (by protocol)
In short: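 Material – yeast eIF2B-epsilon R284H mutant carrying GCN4–beta-galactosidase fusion · Medium – YPD yeast growth medium · Compound – one concentration, 25 µM, 0.25% DMSO · Times – 16 h at 30 °C exposure · Signal – Beta-Glo luminescence plus absorbance at 595 nm · Read-out – % inhibition of reporter signal and growth versus controls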

Row | SMILES | growth inhibition | inhibition
1 | CCC(C)NC(=O)CCCc1ccccc1 (centres undefined) | -2.38% | 7.79% (inactive)
2 | CCOc1ccc(C(=O)NC(C(=O)NCc2ccccn2)C(C)C)cc1 (centres undefined) | -4.76% | -9.95% (inactive)
3 | CCOC(=O)c1cnc(SC)nc1Sc1ccc(Cl)cc1Cl | 5% | 22.2% (inactive)
4 | COc1ccccc1N=C1SC(C)CN1C(=O)C1CCC1 (centres undefined) | 4.55% | 26.9% (inactive)
5 | CS(=O)(=O)c1ccc2nc(NC(=O)C3C4C=CC(C4)C3C(=O)O)sc2c1 (centres undefined) | -6.9% | 55.1% (active)
6 | Cc1ccc(NC(=O)N2CCC(O)(c3cccnc3)CC2)cc1 | 12.8% | 17.2% (inactive)
7 | Cc1ccc(S(=O)(=O)c2nc(NCCCn3ccnc3)sc2Cl)cc1 | 15.9% | 26% (inactive)
8 | Cc1noc(NS(=O)(=O)c2ccc(NC(=O)C34CCC(CC3)C4)cc2)c1C | 2.7% | -23.3% (inactive)
9 | Cc1cc2nnc(SCC(=O)N3CCN(c4ccccc4)CC3)n2c(N)n1 | -13.6% | 24.8% (inactive)
10 | C/C=C/C(=O)Nc1nnc(C(C)C)s1 | – | 1.35% (inactive)
11 | Cc1cc(-n2nc(C)cc2C)n2nc(C)c(-c3ccccc3)c2n1 | -28.6% | -42.8% (inactive)
12 | CC1(C)Cc2c(sc3nc(SCC(=O)NCc4ccccc4)n(-c4ccccc4)c(=O)c23)CS1 | -11.9% | -11% (inactive)
13 | O=C(CSc1nnc(-c2cnccn2)n1Cc1ccco1)c1ccc(Cl)c(Cl)c1 | -22.6% | 4.49% (inactive)
14 | CCOc1ccc(S(=O)(=O)NCC2CCCO2)cc1 (centres undefined) | 5.88% | 10.3% (inactive)
15 | Cc1nc2cc(NC(=O)NCc3ccccc3)ccc2o1 | -9.52% | -14.4% (inactive)
16 | CC(C)C(=O)Nc1nnc(Sc2ccc(N(C)C)cc2)s1 | -33.3% | -11.6% (inactive)
17 | CCCc1nc(-c2ccccc2O)n(-c2ccccc2)n1 | 25.8% | 52.9% (active)
18 | CCCCCCc1cc2cc(-c3nnc(-c4cccc(OC)c4)o3)c(=O)oc2cc1O | – | -37.6% (inactive)
19 | c1ccc(CCc2nc(-c3ccncc3)no2)cc1 | 15.2% | 50.4% (active)

Row | SMILES | growth inhibition | inhibition
20 | C[C@H](NC(=O)OC(C)(C)C)c1nnc(SCC(=O)Nc2ccc(Br)cc2)o1 | -11.1% | 14.5% (inactive)
21 | CC1(C)CC(=O)C=C(NCCCNC2CCCCC2)C1 | 8.06% | 53.4% (active)
22 | O=C(O)CSCC(=O)Nc1cccc(C(F)(F)F)c1 | 12.1% | 21.9% (inactive)
23 | COc1ccc(OC)c(-n2nnnc2SCC(=O)Nc2cc(C)ccc2OC)c1 | -24.1% | 30.4% (inactive)
24 | O=C(Nc1nc2ccc(S(=O)(=O)N3CCCC3)cc2s1)C1CCCO1 (centres undefined) | -18.2% | 18.6% (inactive)
25 | C=CCNC(=O)c1cc2nc(C3CC3)cc(C(F)F)n2n1 | – | 12.7% (inactive)
26 | Cc1cccc(NC(=O)C2CC(=O)OC23CCCC3)c1 (centres undefined) | 11.5% | -11.9% (inactive)
27 | Cc1cc(C)n(C(=O)CCNC(=O)c2ccccc2Cl)n1 | – | -0.54% (inactive)
28 | Cc1ccc(C(=O)N/N=C/c2sc(=O)n(Cc3cccc(C(=O)O)c3)c2Cl)cc1 | -9.52% | 18.2% (inactive)
29 | CCn1c(=O)cc(O)c2ccccc21 | 11.1% | 2.94% (inactive)
30 | CCC(=O)N(Cc1cc2cc(OC)ccc2[nH]c1=O)c1ccccc1C | 3.45% | 5.99% (inactive)
31 | Cc1nc(NC(=O)CN(C)S(=O)(=O)c2ccc(Cl)cc2)sc1C | 5% | -24.3% (inactive)
32 | CC1=C(C(=O)Nc2ccccc2)C(c2ccco2)C(C#N)=C(SCC(N)=O)N1 (centres undefined) | -15% | 11.1% (inactive)
33 | Cc1cccc(C)c1NC(=O)CCCSc1nnc(-c2ccco2)n1-c1ccccc1 | 11.5% | -14.1% (inactive)
34 | C=CCNC(=O)CCCC(=O)NCC=C | -4.76% | -58.7% (inactive)
35 | O=C(NC(C(=O)NCCN1CCOCC1)C12CC3CC(CC(C3)C1)C2)C1CCCCC1 (centres undefined) | 28.1% | 15.3% (inactive)
36 | CCC(C(=O)NCc1ccc(OC)cc1)n1nc(C)n2c(cc3occc32)c1=O (centres undefined) | -9.52% | 47% (inactive)
37 | CCCCNC(=O)C1CCCNC1=O (centres undefined) | 26.5% | 22.2% (inactive)
38 | COc1cc(OC)nc(NC(=O)CCl)n1 | -16.7% | 3.82% (inactive)

Row | SMILES | growth inhibition | inhibition
39 | O=C(COc1ccccc1Cl)Nn1cnnc1 | -7.89% | 14.3% (inactive)
40 | O=C(CSc1nnnn1-c1ccccc1)NCc1ccco1 | – | -70.2% (inactive)
41 | CCCCCCNCCn1cnc2c(N)ncnc21 | – | 37.2% (inactive)
42 | CCOc1ccc(NC(=O)CN(C)CC(=O)Nc2cccc(Cl)c2C)cc1OCC | -23.8% | 30.2% (inactive)
43 | Cc1ccc(-n2c(SCC(=O)Nc3ccc4c(c3)OCO4)nnc2-c2ccoc2C)cc1 | – | -19.2% (inactive)
44 | CC(C)n1c(-c2cccs2)nc2ccccc21 | 14.7% | 15% (inactive)
45 | Cc1sc2nc(SCC(N)=O)n(C)c(=O)c2c1C | 6.45% | 20.9% (inactive)
46 | CC(CO)N1CCS(=O)(=O)CC1 (centres undefined) | 15% | 18.1% (inactive)
47 | CCSC1(SCC)N=C(N)C2(C#N)C(c3ccccc3)NC(C)=CC12C#N (centres undefined) | -8.11% | -35% (inactive)
48 | CN(C(=O)COc1ccccc1)c1nnc(-c2ccncc2)s1 | – | 10.2% (inactive)
49 | Cc1cc(NC(=O)CCC2COc3ccccc3O2)no1 (centres undefined) | – | -23.3% (inactive)
50 | CCOC(=O)C1=C(C)NC2=C(C(=O)CC(C)(C)C2)C1c1ccsc1 (centres undefined) | -7.5% | 9.79% (inactive)
51 | Cc1[nH][nH]c(=O)c1N=Nc1ccccc1 | 8.33% | 28.6% (inactive)
52 | CCC(=O)c1ccc(OCC(O)CN2CC(C)OC(C)C2)cc1 (centres undefined) | 4.55% | -8.08% (inactive)
53 | Cc1ccc(S(=O)(=O)c2c(COC(=O)c3cccc(Cl)c3)c(-c3ccccc3)nn2C)cc1 | 12.1% | 35.8% (inactive)
54 | Cc1nnc(SCC(=O)N2CCN(c3ccccc3)CC2)n1-c1ccccc1 | -9.52% | 1.9% (inactive)
55 | CCCCOC(=O)Cn1c(=N)n(CCN(CC)CC)c2ccccc21 | 19.4% | 17.1% (inactive)
56 | CC(C)(C)NC(=O)c1cc(NC(=O)c2ccco2)cc(NC(=O)c2ccco2)c1 | – | 11.3% (inactive)
57 | Cc1cc(Oc2ccccc2)nc(N2CCOCC2)n1 | 5.41% | 12.4% (inactive)
